The source of these data is ChEMBL document CHEMBL1141882, “Synthesis and biological testing of purine derivatives as potential ATP-competitive kinase inhibitors” (J Med Chem, 2005).

One may read the inhibition as how much of the control response was suppressed.

The target in assay [1] is Mitogen-activated protein kinase 10 (Rattus norvegicus) (UniProt P49187). As to the kind of experiment: Inhibition of rat c-Jun N-terminal kinase-3 at 30 uM. The gist of the method: (§1)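 Kinase activity assayed with ATP at 100 µM, deliberately higher than usual assay ATP levels because the inhibitors are assumed ATP-competitive. Results are reported as percent inhibition of each kinase.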
Mitogen-activated protein kinase 10 (Rattus norvegicus), sequence (P49187 whole entry): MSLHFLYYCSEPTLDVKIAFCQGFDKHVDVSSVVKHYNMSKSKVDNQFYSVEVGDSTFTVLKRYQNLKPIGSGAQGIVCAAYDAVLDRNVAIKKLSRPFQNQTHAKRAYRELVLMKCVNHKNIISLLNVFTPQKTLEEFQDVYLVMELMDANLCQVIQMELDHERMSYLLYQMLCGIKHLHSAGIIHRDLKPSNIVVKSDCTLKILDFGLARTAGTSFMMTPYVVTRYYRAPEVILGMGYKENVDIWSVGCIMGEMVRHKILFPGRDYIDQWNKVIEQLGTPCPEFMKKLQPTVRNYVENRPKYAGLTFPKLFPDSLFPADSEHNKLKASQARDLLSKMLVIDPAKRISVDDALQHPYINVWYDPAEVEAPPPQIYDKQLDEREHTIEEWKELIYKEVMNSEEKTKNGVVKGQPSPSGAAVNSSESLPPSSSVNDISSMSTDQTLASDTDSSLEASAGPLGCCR

Assay [2] addresses RAC-alpha serine/threonine-protein kinase (Homo sapiens) (UniProt P31749). As to the kind of experiment: Inhibition of human Protein kinase B alpha at 30 uM. The essentials: as §1
For assay [3], the target named is Mitogen-activated protein kinase 14 (Homo sapiens) (UniProt Q16539). As to the kind of experiment: Inhibition of human stress-activated protein kinase-2 alpha (p38 MAP-kinase) at 30 uM. The gist of the method: as §1
Mitogen-activated protein kinase 14 (Homo sapiens), sequence (Q16539 whole entry): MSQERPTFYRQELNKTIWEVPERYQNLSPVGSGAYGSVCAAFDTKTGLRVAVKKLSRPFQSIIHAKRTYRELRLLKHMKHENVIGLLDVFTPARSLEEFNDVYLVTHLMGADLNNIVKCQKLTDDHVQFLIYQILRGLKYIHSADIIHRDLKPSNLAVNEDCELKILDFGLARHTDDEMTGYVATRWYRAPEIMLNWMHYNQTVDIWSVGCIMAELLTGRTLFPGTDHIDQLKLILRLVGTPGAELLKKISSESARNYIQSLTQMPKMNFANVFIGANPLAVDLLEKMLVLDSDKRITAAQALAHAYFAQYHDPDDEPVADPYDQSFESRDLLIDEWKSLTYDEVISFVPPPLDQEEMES
Assay [4] deals with Dual specificity mitogen-activated protein kinase kinase 1 (Homo sapiens) (UniProt Q02750). As to the kind of experiment: Inhibition of human Mitogen activated protein kinase kinase 1 (MEK1) at 30 uM. The essentials: as §1
Dual specificity mitogen-activated protein kinase kinase 1 (Homo sapiens), sequence (Q02750 whole entry): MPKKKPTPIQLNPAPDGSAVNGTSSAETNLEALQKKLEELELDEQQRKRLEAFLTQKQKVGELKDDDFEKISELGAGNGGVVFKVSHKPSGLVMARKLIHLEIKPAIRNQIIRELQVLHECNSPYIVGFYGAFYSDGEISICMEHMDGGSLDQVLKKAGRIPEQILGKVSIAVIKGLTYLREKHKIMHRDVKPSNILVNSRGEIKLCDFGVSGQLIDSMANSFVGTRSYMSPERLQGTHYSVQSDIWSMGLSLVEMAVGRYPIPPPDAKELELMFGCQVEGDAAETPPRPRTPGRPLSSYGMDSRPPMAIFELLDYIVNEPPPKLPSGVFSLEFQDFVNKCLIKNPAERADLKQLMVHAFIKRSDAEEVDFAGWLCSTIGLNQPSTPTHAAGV
In assay [5] the target is Protein kinase C alpha type (Homo sapiens) (UniProt P17252). As to the kind of experiment: Inhibition of human Protein kinase C alpha. On the set-up: concentration or dose not given beside the values. Conditions: concentration not given here.
For assay [6], the target named is cAMP-dependent protein kinase (PKA) (Homo sapiens) (UniProt P22694+P17612+P22612). As to the kind of experiment: Inhibition of human cAMP-dependent protein kinase (PKA). On the set-up: concentration or dose not given beside the values. It counts as protein assay. The following applies: concentration not given here.
Assay [7] addresses Ca2+/calmodulin-dependent protein kinase II (CaM kinase II) (Rattus norvegicus) (UniProt P11275+P08413+P15791+P11730). As to the kind of experiment: Inhibition of rat Calcium/calmodulin-dependent protein kinase type II at 30 uM. Format: protein assay. The gist of the method: as §1
For assay [8], the target named is Glycogen synthase kinase-3 beta (Homo sapiens) (UniProt P49841). As to the kind of experiment: Inhibition of human Glycogen synthase kinase-3 beta at 30 uM. The gist of the method: as §1
Glycogen synthase kinase-3 beta (Homo sapiens), sequence (P49841 whole entry, looked up): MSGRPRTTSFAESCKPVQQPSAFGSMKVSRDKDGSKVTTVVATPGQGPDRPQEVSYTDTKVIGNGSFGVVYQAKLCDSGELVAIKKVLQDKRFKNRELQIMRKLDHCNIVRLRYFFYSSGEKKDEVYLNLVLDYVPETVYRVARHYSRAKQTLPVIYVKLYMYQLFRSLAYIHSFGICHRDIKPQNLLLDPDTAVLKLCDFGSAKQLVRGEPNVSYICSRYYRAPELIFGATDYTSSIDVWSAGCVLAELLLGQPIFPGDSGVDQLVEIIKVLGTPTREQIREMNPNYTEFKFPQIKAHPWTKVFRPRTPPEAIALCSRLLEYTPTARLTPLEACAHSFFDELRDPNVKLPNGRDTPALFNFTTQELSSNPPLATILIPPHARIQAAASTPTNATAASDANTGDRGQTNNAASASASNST
For assay [9], the target named is Mitogen-activated protein kinase 8 (Homo sapiens) (UniProt P45983). As to the kind of experiment: Inhibition of human c-Jun N-terminal kinase-1 alpha-1 at 30 uM. The gist of the method: as §1
Mitogen-activated protein kinase 8 (Homo sapiens), sequence (P45983 whole entry): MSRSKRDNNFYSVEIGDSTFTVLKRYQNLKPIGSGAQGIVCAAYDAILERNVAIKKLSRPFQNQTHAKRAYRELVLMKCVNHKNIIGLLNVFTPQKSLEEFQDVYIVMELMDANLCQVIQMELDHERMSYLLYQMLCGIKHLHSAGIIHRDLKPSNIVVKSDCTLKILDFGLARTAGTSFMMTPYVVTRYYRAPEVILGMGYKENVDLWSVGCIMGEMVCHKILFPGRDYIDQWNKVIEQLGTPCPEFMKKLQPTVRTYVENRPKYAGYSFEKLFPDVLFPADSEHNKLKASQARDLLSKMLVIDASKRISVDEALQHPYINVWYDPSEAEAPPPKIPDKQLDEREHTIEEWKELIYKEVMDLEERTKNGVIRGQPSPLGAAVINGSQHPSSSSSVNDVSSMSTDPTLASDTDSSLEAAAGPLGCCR
In assay [10] the target is Mitogen-activated protein kinase 9 (Homo sapiens) (UniProt P45984). As to the kind of experiment: Inhibition of human c-Jun N-terminal kinase-2 alpha-2 at 30 uM. The essentials: as §1
Mitogen-activated protein kinase 9 (Homo sapiens), sequence (P45984 whole entry, looked up): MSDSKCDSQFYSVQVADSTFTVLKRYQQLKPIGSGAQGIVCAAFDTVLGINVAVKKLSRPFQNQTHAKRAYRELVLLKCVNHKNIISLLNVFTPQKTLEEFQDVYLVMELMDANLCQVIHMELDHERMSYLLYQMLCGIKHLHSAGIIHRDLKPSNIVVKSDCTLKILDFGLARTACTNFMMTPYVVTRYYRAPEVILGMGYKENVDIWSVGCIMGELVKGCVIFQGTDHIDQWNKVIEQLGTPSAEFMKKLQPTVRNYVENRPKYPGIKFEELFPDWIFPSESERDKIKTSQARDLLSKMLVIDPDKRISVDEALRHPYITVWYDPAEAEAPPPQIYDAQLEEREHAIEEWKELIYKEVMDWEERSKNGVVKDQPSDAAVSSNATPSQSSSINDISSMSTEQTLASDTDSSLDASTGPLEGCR
Assay [11] addresses Mitogen-activated protein kinase 1 (Homo sapiens) (UniProt P28482). As to the kind of experiment: Inhibition of human Mitogen-activated protein kinase 2 at 30 uM. The gist of the method: as §1
Assay [12] has as its target Tyrosine-protein kinase Lck (Homo sapiens) (UniProt P06239). As to the kind of experiment: Inhibition of human lymphocyte protein tyrosine kinase Lck at 30 uM. The gist of the method:
as §1

Assay [13] addresses RAF proto-oncogene serine/threonine-protein kinase (Homo sapiens) (UniProt P04049). As to the kind of experiment: Inhibition of human RAF proto-oncogene serine/threonine-protein kinase at 30 uM. The essentials:
as §1

For assay [14], the target named is Rho-associated protein kinase 2 (Homo sapiens) (UniProt O75116). As to the kind of experiment: Inhibition of human Rho-dependent protein kinase-II at 30 uM.

RAF proto-oncogene serine/threonine-protein kinase (Homo sapiens), sequence (P04049 whole entry): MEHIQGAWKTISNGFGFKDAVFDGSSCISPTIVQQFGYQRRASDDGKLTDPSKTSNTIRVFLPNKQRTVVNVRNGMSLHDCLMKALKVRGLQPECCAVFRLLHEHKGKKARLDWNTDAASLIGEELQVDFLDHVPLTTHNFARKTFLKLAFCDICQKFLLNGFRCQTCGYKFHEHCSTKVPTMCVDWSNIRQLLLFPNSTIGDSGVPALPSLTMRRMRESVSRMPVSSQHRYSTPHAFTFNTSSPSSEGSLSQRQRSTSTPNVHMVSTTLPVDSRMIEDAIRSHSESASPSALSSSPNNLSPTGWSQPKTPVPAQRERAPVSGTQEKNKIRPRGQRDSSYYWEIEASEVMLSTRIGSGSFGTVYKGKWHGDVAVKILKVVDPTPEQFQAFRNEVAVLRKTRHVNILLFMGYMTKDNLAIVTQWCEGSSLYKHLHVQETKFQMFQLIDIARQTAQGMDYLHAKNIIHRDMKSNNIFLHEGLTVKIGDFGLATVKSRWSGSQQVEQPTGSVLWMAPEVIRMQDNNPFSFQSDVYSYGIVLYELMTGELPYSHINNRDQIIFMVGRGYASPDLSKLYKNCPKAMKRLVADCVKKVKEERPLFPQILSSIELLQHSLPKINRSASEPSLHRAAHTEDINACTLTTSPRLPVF
Mitogen-activated protein kinase 1 (Homo sapiens), sequence (P28482 whole entry): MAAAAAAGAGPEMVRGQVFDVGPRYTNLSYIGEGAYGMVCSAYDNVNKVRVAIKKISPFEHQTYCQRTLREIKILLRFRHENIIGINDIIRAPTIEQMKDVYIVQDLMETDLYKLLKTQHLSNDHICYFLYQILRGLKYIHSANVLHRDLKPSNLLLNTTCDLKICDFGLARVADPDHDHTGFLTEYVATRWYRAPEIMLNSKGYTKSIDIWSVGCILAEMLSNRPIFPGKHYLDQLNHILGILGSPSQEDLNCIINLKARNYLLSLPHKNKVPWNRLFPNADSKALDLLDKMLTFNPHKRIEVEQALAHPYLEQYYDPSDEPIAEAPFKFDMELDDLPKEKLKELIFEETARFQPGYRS
RAC-alpha serine/threonine-protein kinase (Homo sapiens), sequence (P31749 whole entry): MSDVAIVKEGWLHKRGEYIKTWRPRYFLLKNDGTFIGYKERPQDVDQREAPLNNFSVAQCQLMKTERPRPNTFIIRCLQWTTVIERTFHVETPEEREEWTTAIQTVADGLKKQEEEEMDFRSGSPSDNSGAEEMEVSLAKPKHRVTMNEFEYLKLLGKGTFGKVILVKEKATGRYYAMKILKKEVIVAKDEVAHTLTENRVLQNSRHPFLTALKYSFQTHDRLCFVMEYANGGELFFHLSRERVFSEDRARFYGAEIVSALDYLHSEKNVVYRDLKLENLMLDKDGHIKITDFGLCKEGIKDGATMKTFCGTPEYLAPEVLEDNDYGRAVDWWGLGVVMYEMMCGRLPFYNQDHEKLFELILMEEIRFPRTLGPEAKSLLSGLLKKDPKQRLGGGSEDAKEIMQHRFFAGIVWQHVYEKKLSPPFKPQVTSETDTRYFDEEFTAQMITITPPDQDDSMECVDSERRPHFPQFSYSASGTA

On to `Clc1ncnc2c1ncn2Cc1ccccc1`, for which the inhibition came to 16% in assay [1]; 0% in assay [2]; 11% in assay [3]; 3% in assay [4]; 17% in assay [5]; 2% in assay [6]. In addition, the inhibition in assay [7] amounted to 7%; in assay [8] it was 0%; in [9] it was 0%; in assay [10], 0%; in assay [11], 0%; in [12], 0%. Besides, the inhibition in [13] was determined as 4%; in assay [14], 3%.
Regarding `c1ccc(CSc2ncnc3[nH]cnc23)cc1`, the inhibition in assay [1] turned out to be 7%; in assay [2], 4%; in [3] it was 50%; in assay [4] it was 7%; in [5] it was 11%; in assay [6], 13%. In addition, the inhibition in assay [7] was determined as 0%; in [8], 35%; in [9], 1%; in assay [10], 0%; in assay [11] it was 12%; in assay [12], 22%. The inhibition in [13] worked out at 53%; in [14] it was 28%.
For `COc1ncnc2ncn(Cc3ccc(F)cc3)c12`, the inhibition stood at 30% in assay [1]; 0% in assay [2]; 8% in assay [3]; 3% in assay [4]; 7% in assay [5]; 7% in assay [6]. The inhibition worked out at 2% in assay [7]; 5% in assay [8]; 0% in assay [9]; 0% in assay [10]; 3% in assay [11]; 0% in [12]. Also, the inhibition in assay [13] was determined as 9%; in [14], 1%.
As for `c1ccc(-[n+]2c[nH]c3ncncc32)cc1`, the inhibition in assay [1] is 3%; in assay [2] it was 0%; in assay [3], 0%; in [4] it was 0%; in assay [5], 4%; in assay [6], 0%. Further, the inhibition in [7] came out at 0%; in [8] it was 4%; in [9], 0%; in [10], 0%; in [11] it was 0%; in [12], 2%. The inhibition in assay [13] and in assay [14] was 0% each time.
In the case of `Fc1ccc(Sc2[nH]cnc3nccc2-3)cc1`, the inhibition was determined as 5% in [1]; 0% in [2]; 79% in assay [3]; 36% in assay [4]; 15% in assay [5]; 0% in assay [6]. The inhibition in [7] worked out at 3%; in assay [8] it was 4%; in assay [9] it was 2%; in assay [10], 6%; in [11], 2%; in assay [12], 52%. In addition, the results for the inhibition in [13] and in assay [14] were 43% and 42%, respectively.
For the molecule `Cn1cnc2c(Sc3ccc(F)cc3)ncnc21`, the inhibition in assay [1] was 9%; in assay [2], 0%; in assay [3], 38%; in assay [4] it was 6%; in [5], 7%; in assay [6], 1%. In addition, the inhibition in assay [7] came to 5%; in [8], 0%; in [9] it was 10%; in assay [10], 10%; in assay [11], 12%; in assay [12], 2%. In addition, the figures for the inhibition in [13] and in [14] were 12% and 6%, respectively.
For `Cn1c(C#CCCO)nc2c(Sc3ccccc3)ncnc21`, the inhibition was determined as 0% in [1]; 33% in [2]; 3% in [3]; 0% in [4]; 18% in [5]; 0% in assay [6]. Besides, the inhibition in [7] came to 10%; in assay [8] it was 0%; in assay [9], 0%; in [10], 0%; in assay [11] it was 0%; in assay [12], 11%. Further, the inhibition in [13] and in assay [14] was 0% throughout.
Turning to `Cn1cnc2c(Sc3ccccc3)ncnc21`, the inhibition in assay [1] stood at 7%; in assay [2], 0%; in [3], 17%; in assay [4], 3%; in assay [5], 13%; in [6], 0%. The inhibition in [7] came out at 8%; in [8], 3%; in assay [9], 3%; in [10] it was 6%; in assay [11], 12%; in assay [12] it was 6%. In addition, the inhibition in assay [13] stood at 10%; in [14] it was 6%.
`Fc1ccc(Sc2ncnc3c2ncn3Cc2ccccc2)cc1`: the inhibition in assay [1] came to 0%; in assay [2], 1%; in [3] it was 64%; in [4], 4%; in [5], 0%; in assay [6], 0%. Further, the inhibition in assay [7] worked out at 0%; in [8] it was 0%; in assay [9] it was 0%; in assay [10], 0%; in assay [11], 0%; in assay [12], 16%. Besides, the inhibition in assay [13] was 0%; in assay [14], 5%.
For the molecule `Cn1cnc2c(-c3ccccc3)ncnc21`, the inhibition in assay [1] came to 14%; in [2], 15%; in [3] it was 16%; in [4] it was 9%; in assay [5], 14%; in assay [6], 7%. Further, the inhibition in assay [7] is 8%; in assay [8], 11%; in assay [9] it was 9%; in [10], 11%; in [11] it was 9%; in [12], 21%. Besides, the inhibition in assay [13] came out at 12%; in assay [14] it was 8%.
`Cn1c(-c2ccc([S+](C)[O-])cc2)nc2c(Sc3ccccc3)ncnc21` (stereo unspecified): the inhibition in assay [1] turned out to be 6%; in assay [2] it was 4%; in assay [3], 27%; in [4], 3%; in assay [5], 8%; in assay [6] it was 0%. In addition, the inhibition in assay [7] is 8%; in assay [8], 4%; in assay [9] it was 0%; in assay [10] it was 0%; in [11], 0%; in [12], 30%. In addition, the inhibition in assay [13] was 0%; in assay [14], 1%.
Take `Fc1ccc(Cn2cnc3c(Cl)ncnc32)cc1`: the inhibition came to 20% in assay [1]; 0% in [2]; 10% in assay [3]; 1% in assay [4]; 14% in [5]; 0% in [6]. Further, the inhibition in [7] is 0%; in assay [8] it was 8%; in assay [9], 0%; in [10], 0%; in assay [11], 0%; in [12], 0%. The inhibition stood at 4% in assay [13] and 0% in assay [14].
For the molecule `Cn1cnc2c(Nc3ccccc3)ncnc21`, the inhibition in assay [1] stood at 5%; in assay [2], 0%; in assay [3], 0%; in [4] it was 4%; in [5] it was 2%; in [6], 0%. Further, the inhibition came out at 0% in assay [7]; 26% in assay [8]; 0% in [9]; 0% in assay [10]; 42% in [11]; 18% in assay [12]. Moreover, the inhibition came out at 44% in assay [13] and 0% in assay [14].
As to `Cn1cnc2c(SCc3ccccc3)ncnc21`, the inhibition is 5% in assay [1]; 4% in assay [2]; 22% in assay [3]; 6% in [4]; 13% in assay [5]; 0% in [6]. The inhibition in assay [7] was determined as 0%; in assay [8] it was 10%; in assay [9] it was 1%; in assay [10], 7%; in assay [11], 0%; in assay [12] it was 6%. Further, the inhibition in assay [13] was found to be 12%; in assay [14] it was 1%.
